Reference: ChEMBL document CHEMBL1147748, “Overlapping, nonidentical binding sites of different classes of nonpeptide antagonists for the human gonadotropin-releasing hormone receptor” (J Med Chem, 2006)

Columns and labels:
[1] = target: Gonadotropin-releasing hormone receptor (Homo sapiens, UniProt P30968, D293A); assay: Displacement of [125I]-His5, D-Tyr6]GnRH from mutant GnRHR, GnRHR D293A
Summary of the method: (§1)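 Human GnRH-R (wild type or site-directed point mutant) was transiently expressed in COS-7 cells by electroporation, with cells cultured 36-48 h before membranes were prepared. Membranes (5-20 µg per point) were incubated 2 h at room temperature with 0.3 nM tracer and varying competitor in HEPES pH 7.5, 150 mM NaCl, 0.1% BSA, then filtered and counted.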

[2] = target: Gonadotropin-releasing hormone receptor (Homo sapiens, UniProt P30968, W280F); assay: Displacement of [125I]-His5, D-Tyr6]GnRH from mutant GnRHR, GnRHR W280F
[3] = target: Gonadotropin-releasing hormone receptor (Homo sapiens, UniProt P30968, L112K); assay: Displacement of [125I]-His5, D-Tyr6]GnRH from mutant GnRHR, GnRHR L112K; summary of the method: as §1
[4] = target: Gonadotropin-releasing hormone receptor (Homo sapiens, UniProt P30968, L112F); assay: Displacement of [125I]-His5, D-Tyr6]GnRH from mutant GnRHR, GnRHR L112F; summary of the method: as §1
Chain of Gonadotropin-releasing hormone receptor (Homo sapiens, UniProt P30968, L112F) (P30968 whole entry L112F): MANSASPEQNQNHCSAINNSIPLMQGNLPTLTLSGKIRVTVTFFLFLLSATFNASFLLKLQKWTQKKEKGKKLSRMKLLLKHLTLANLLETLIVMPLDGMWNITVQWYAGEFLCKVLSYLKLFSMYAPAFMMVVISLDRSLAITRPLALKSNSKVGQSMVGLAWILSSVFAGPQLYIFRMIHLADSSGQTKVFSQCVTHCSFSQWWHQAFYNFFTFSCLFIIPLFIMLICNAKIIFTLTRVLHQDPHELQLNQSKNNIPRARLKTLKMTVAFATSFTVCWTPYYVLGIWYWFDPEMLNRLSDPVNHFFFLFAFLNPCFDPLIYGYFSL

[5] = target: Gonadotropin-releasing hormone receptor (Homo sapiens, UniProt P30968, Y290F); assay: Displacement of [125I]-His5, D-Tyr6]GnRH from mutant GnRHR, GnRHR Y290F
Chain of Gonadotropin-releasing hormone receptor (Homo sapiens, UniProt P30968, Y290F) (P30968 whole entry Y290F): as the sequence (P30968 whole entry L112F) above, with F112L, Y290F counted along it

[6] = target: Gonadotropin-releasing hormone receptor (Homo sapiens, UniProt P30968, M24I); assay: Displacement of [125I]-His5, D-Tyr6]GnRH from mutant GnRHR, GnRHR M24I; summary of the method: as §1
[7] = target: Gonadotropin-releasing hormone receptor (Homo sapiens, UniProt P30968, L300K); assay: Displacement of [125I]-His5, D-Tyr6]GnRH from mutant GnRHR, GnRHR L300K; summary of the method: as §1
[8] = target: Gonadotropin-releasing hormone receptor (Homo sapiens, UniProt P30968, N315A); assay: Displacement of [125I]-His5, D-Tyr6]GnRH from mutant GnRHR, GnRHR N315A; summary of the method: as §1
[9] = target: Gonadotropin-releasing hormone receptor (Homo sapiens, UniProt P30968, E295A); assay: Displacement of [125I]-His5, D-Tyr6]GnRH from mutant GnRHR, GnRHR E295A; summary of the method: as §1
Chain of Gonadotropin-releasing hormone receptor (Homo sapiens, UniProt P30968, E295A) (P30968 whole entry E295A): as the sequence (P30968 whole entry L112F) above, with F112L, E295A counted along it

[10] = target: Gonadotropin-releasing hormone receptor (Homo sapiens, UniProt P30968, E111Q); assay: Displacement of [125I]-His5, D-Tyr6]GnRH from mutant GnRHR, GnRHR E111Q; summary of the method: as §1
Chain of Gonadotropin-releasing hormone receptor (Homo sapiens, UniProt P30968, E111Q) (P30968 whole entry E111Q): as the sequence (P30968 whole entry L112F) above, with E111Q, F112L counted along it

[11] = target: Gonadotropin-releasing hormone receptor (Homo sapiens, UniProt P30968, E111A); assay: Displacement of [125I]-His5, D-Tyr6]GnRH from mutant GnRHR, GnRHR E111A; summary of the method: as §1
Chain of Gonadotropin-releasing hormone receptor (Homo sapiens, UniProt P30968, E111A) (P30968 whole entry E111A): as the sequence (P30968 whole entry L112F) above, with E111A, F112L counted along it

[12] = target: Gonadotropin-releasing hormone receptor (Homo sapiens, UniProt P30968, S203E); assay: Displacement of [125I]-His5, D-Tyr6]GnRH from mutant GnRHR, GnRHR S203E
[13] = target: Gonadotropin-releasing hormone receptor (Homo sapiens, UniProt P30968, E111K); assay: Displacement of [125I]-His5, D-Tyr6]GnRH from mutant GnRHR, GnRHR E111K; summary of the method: as §1
[14] = target: Gonadotropin-releasing hormone receptor (Homo sapiens, UniProt P30968, Q189P); assay: Displacement of [125I]-His5, D-Tyr6]GnRH from mutant GnRHR, GnRHR Q189P
Chain of Gonadotropin-releasing hormone receptor (Homo sapiens, UniProt P30968, Q189P) (P30968 whole entry Q189P): as the sequence (P30968 whole entry L112F) above, with F112L, Q189P counted along it

[15] = target: Gonadotropin-releasing hormone receptor (Homo sapiens, UniProt P30968, M24A); assay: Displacement of [125I]-His5, D-Tyr6]GnRH from mutant GnRHR, GnRHR M24A; summary of the method: as §1
[16] = target: Gonadotropin-releasing hormone receptor (Homo sapiens, UniProt P30968, F309Q); assay: Displacement of [125I]-His5, D-Tyr6]GnRH from mutant GnRHR, GnRHR F309Q; summary of the method: as §1
[17] = target: Gonadotropin-releasing hormone receptor (Homo sapiens, UniProt P30968, S186D); assay: Displacement of [125I]-His5, D-Tyr6]GnRH from mutant GnRHR, GnRHR S186D
Chain of Gonadotropin-releasing hormone receptor (Homo sapiens, UniProt P30968, S186D) (P30968 whole entry S186D): as the sequence (P30968 whole entry L112F) above, with F112L, S186D counted along it

[18] = target: Gonadotropin-releasing hormone receptor (Homo sapiens, UniProt P30968, D302N); assay: Displacement of [125I]-His5, D-Tyr6]GnRH from mutant GnRHR, GnRHR D302N; summary of the method: as §1
[19] = target: Gonadotropin-releasing hormone receptor (Homo sapiens, UniProt P30968, S168A); assay: Displacement of [125I]-His5, D-Tyr6]GnRH from mutant GnRHR, GnRHR S168A
[20] = target: Gonadotropin-releasing hormone receptor (Homo sapiens, UniProt P30968, D293K); assay: Displacement of [125I]-His5, D-Tyr6]GnRH from mutant GnRHR, GnRHR D293K; summary of the method: as §1
Chain of Gonadotropin-releasing hormone receptor (Homo sapiens, UniProt P30968, D293K) (P30968 whole entry D293K): as the sequence (P30968 whole entry L112F) above, with F112L, D293K counted along it

[21] = target: Gonadotropin-releasing hormone receptor (Homo sapiens, UniProt P30968, Y290L); assay: Displacement of [125I]-His5, D-Tyr6]GnRH from mutant GnRHR, GnRHR Y290L
Chain of Gonadotropin-releasing hormone receptor (Homo sapiens, UniProt P30968, Y290L) (P30968 whole entry Y290L): as the sequence (P30968 whole entry L112F) above, with F112L, Y290L counted along it

[22] = target: Gonadotropin-releasing hormone receptor (Homo sapiens, UniProt P30968, L117A); assay: Displacement of [125I]-His5, D-Tyr6]GnRH from mutant GnRHR, GnRHR L117A; summary of the method: as §1
[23] = target: Gonadotropin-releasing hormone receptor (Homo sapiens, UniProt P30968, S203P); assay: Displacement of [125I]-His5, D-Tyr6]GnRH from mutant GnRHR, GnRHR S203P
[24] = target: Gonadotropin-releasing hormone receptor (Homo sapiens, UniProt P30968, S118N); assay: Displacement of [125I]-His5, D-Tyr6]GnRH from mutant GnRHR, GnRHR S118N
Chain of Gonadotropin-releasing hormone receptor (Homo sapiens, UniProt P30968, S118N) (P30968 whole entry S118N): as the sequence (P30968 whole entry L112F) above, with F112L, S118N counted along it

[25] = target: Gonadotropin-releasing hormone receptor (Homo sapiens, UniProt P30968, W291F); assay: Displacement of [125I]-His5, D-Tyr6]GnRH from mutant GnRHR, GnRHR W291F
[26] = target: Gonadotropin-releasing hormone receptor (Homo sapiens, UniProt P30968, H306E); assay: Displacement of [125I]-His5, D-Tyr6]GnRH from mutant GnRHR, GnRHR H306E; summary of the method: as §1
[27] = target: Gonadotropin-releasing hormone receptor (Homo sapiens, UniProt P30968, N27A); assay: Displacement of [125I]-His5, D-Tyr6]GnRH from mutant GnRHR, GnRHR N27A; summary of the method: as §1
Chain of Gonadotropin-releasing hormone receptor (Homo sapiens, UniProt P30968, N27A) (P30968 whole entry N27A): as the sequence (P30968 whole entry L112F) above, with N27A, F112L counted along it

[28] = target: Gonadotropin-releasing hormone receptor (Homo sapiens, UniProt P30968, A50T); assay: Displacement of [125I]-His5, D-Tyr6]GnRH from mutant GnRHR, GnRHR A50T; summary of the method: as §1
[29] = target: Gonadotropin-releasing hormone receptor (Homo sapiens, UniProt P30968, K115Q); assay: Displacement of [125I]-His5, D-Tyr6]GnRH from mutant GnRHR, GnRHR K115Q; summary of the method: as §1
Chain of Gonadotropin-releasing hormone receptor (Homo sapiens, UniProt P30968, K115Q) (P30968 whole entry K115Q): as the sequence (P30968 whole entry L112F) above, with F112L, K115Q counted along it

[30] = target: Gonadotropin-releasing hormone receptor (Homo sapiens, UniProt P30968, S168I); assay: Displacement of [125I]-His5, D-Tyr6]GnRH from mutant GnRHR, GnRHR S168I
Chain of Gonadotropin-releasing hormone receptor (Homo sapiens, UniProt P30968, S168I) (P30968 whole entry S168I): as the sequence (P30968 whole entry L112F) above, with F112L, S168I counted along it

Chain of Gonadotropin-releasing hormone receptor (Homo sapiens, UniProt P30968, D293A) (P30968 whole entry D293A): as the sequence (P30968 whole entry L112F) above, with F112L, D293A counted along it

COc1c(C)cc(-c2[nH]c3ccc(C(C)(C)C(=O)N(CC(C)C)CC(C)C)cc3c2[C@H](C)CNCCc2ccccc2)cc1C
IC50 [1]: 24.5 nM | IC50 [2]: 139 nM | IC50 [3]: 24.2 nM | IC50 [4]: 29.5 nM | IC50 [5]: 39.6 nM | IC50 [6]: 23.2 nM | IC50 [7]: 277 nM | IC50 [8]: 47.1 nM | IC50 [9]: 11.2 nM | IC50 [10]: 11.5 nM | IC50 [11]: 5.4 nM | IC50 [12]: 15.1 nM | IC50 [13]: 13.6 nM | IC50 [14]: 10.8 nM | IC50 [15]: 17.9 nM | IC50 [16]: 222 nM | IC50 [17]: 11.3 nM | IC50 [18]: 27.3 nM | IC50 [19]: 8.9 nM | IC50 [20]: 56.1 nM | IC50 [21]: 202 nM | IC50 [22]: 4.8 nM | IC50 [23]: 41.4 nM | IC50 [24]: 63.7 nM | IC50 [25]: 6.8 nM | IC50 [26]: 48.8 nM | IC50 [27]: 8.8 nM | IC50 [28]: 17.8 nM | IC50 [29]: 27 nM | IC50 [30]: 15.2 nM

CC(C)C[C@H](NC(=O)[C@@H](Cc1ccc(O)cc1)NC(=O)[C@H](Cc1c[nH]cn1)NC(=O)[C@H](CO)NC(=O)[C@H](Cc1c[nH]c2ccccc12)NC(=O)[C@H](Cc1c[nH]cn1)NC(=O)[C@@H]1CCC(=O)N1)C(=O)N[C@@H](CCCN=C(N)N)C(=O)N1CCC[C@H]1C(=O)NCC(N)=O
IC50 [1]: 5.7 nM | IC50 [2]: 10.3 nM | IC50 [3]: 3.5 nM | IC50 [4]: 2.7 nM | IC50 [5]: 48.8 nM | IC50 [6]: 2.2 nM | IC50 [7]: 35.3 nM | IC50 [8]: 0.8 nM | IC50 [9]: 1.9 nM | IC50 [10]: 3.3 nM | IC50 [11]: 4.6 nM | IC50 [12]: 2.9 nM | IC50 [13]: 10.5 nM | IC50 [14]: 1.9 nM | IC50 [15]: 5.9 nM | IC50 [16]: 65.1 nM | IC50 [17]: 3.1 nM | IC50 [18]: 16.5 nM | IC50 [19]: 4 nM | IC50 [20]: 4.8 nM | IC50 [21]: 951 nM | IC50 [22]: 4.1 nM | IC50 [23]: 5.4 nM | IC50 [24]: 1.1 nM | IC50 [25]: 60.1 nM | IC50 [26]: 52.8 nM | IC50 [27]: 5.8 nM | IC50 [28]: 3.6 nM | IC50 [29]: 8.2 nM | IC50 [30]: 3.8 nM
